# From ChEMBL document CHEMBL4513216, “Probing the Open Global Health Chemical Diversity Library for Multistage-Active Starting Points for Next-Generation Antimalarials” (ACS Infect Dis, 2020)
# Experiment: Toxicity liver stage against HepG2, at 10uM
# Format: cell-based
# Design: test concentration 10 uM, cell line HepG2-A16-CD81EGFP
# Conditions: human, HepG2-A16-CD81EGFP cells; read-out: INHIBITION
# Procedure, shortened: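 Uninfected HepG2-A16-CD81EGFP cells, 3 × 10^3 per well, 1536-well, plated on prespotted compound at 10 μM final, parasite-free screening media added to match infected plates; puromycin 10 μM positive, DMSO 0.5% negative; run in parallel with 48 h PbLuc assay at 37 °C, 5% CO2; viability by CellTiter-Glo luminescence, normalized to controls.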
row,Structure (SMILES),cytotoxicity at 10 µM
1,Cc1cccc(-c2noc([C@@H]3C[C@@H](O)CN3C)n2)c1,-3.54%
2,Cn1cnc2cc(NC(=O)c3n[nH]c4c3CCC4)ccc21,-0.806%
3,O=C(c1nnn(-c2ccc(F)cc2)n1)N(CCO)Cc1ccccc1,1.56%
4,Cc1c[nH]nc1C1CCN(C(=O)CC2CCCC2)C1 (stereo not given),-4.15%
5,COc1cccc(C(=O)Nc2ccc(OCCC(N)=O)cc2)c1OC,4.19%
6,NC(=O)CS(=O)(=O)Cc1ccc(OCc2ccc(F)cc2)cc1,4.93%
7,COc1cc(NC(=O)c2cccc(N(C)C)c2)cc(OC)c1,0.03%
8,CN(CC(=O)Nc1ccccc1)C(=O)CN(C)c1ccc(Cl)cn1,-1.83%
9,Cc1ccc(F)c(CNc2ccn(CCC(N)=O)n2)c1,-4.75%
10,Cc1ncc2c(n1)CCN(Cc1nc(Cc3ccccc3)no1)C2,0.414%
11,COc1ccc(C)cc1CN1CCN(Cc2nccn2C)CC1,5.5%
12,COC(=O)c1cc(NC2CCN(CC(F)(F)F)C2=O)ccc1C (stereo not given),-0.812%
13,COc1cc(Cl)ccc1C(=O)NCC(=O)Nc1nccs1,6.62%
14,CCN(Cc1ccco1)C(C)c1nc(C(C)C)no1 (stereo not given),15.6%
15,CCOc1ccccc1C(=O)N(C)C(C)c1ccc(S(C)(=O)=O)cc1 (stereo not given),12.9%
16,O=C(c1csc(-c2ccco2)n1)N1CCOc2ncccc21,10.2%
17,COC1CCN(C(=O)c2csc(-c3ccccc3F)n2)CC1,-5.6%
18,N#Cc1ccc(N2CCCC2Cn2cccn2)nc1 (stereo not given),6.55%
19,CCNC(=O)NC(C)(C)C(=O)NCc1cccc(N2CC=CC2)c1,7.35%
20,CC(=O)Nc1cc(C(=O)Nc2cc(CC(C)(C)C)nn2C)ccc1F,0.388%
21,O=C(c1cn(-c2cccc(Cl)c2F)nn1)N1CCCSCC1,3.98%
22,CC(Oc1ccc(S(C)(=O)=O)cc1)C(=O)NC(N)=O (stereo not given),-5.69%
23,Cc1cc(NC(=O)NCCc2ccc(S(N)(=O)=O)cc2)n(C)n1,-3.39%
24,CNC(=O)CN(C)Cc1ccc(F)cc1Cl,-2.9%
25,Cc1c(C(=O)NCCC(=O)N2CCOCC2)sc2ccc(F)cc12,4.5%

row,Structure (SMILES),cytotoxicity at 10 µM
1,CC(C)(C)c1noc(CCCC(=O)N2CCCC(c3ccn[nH]3)C2)n1 (stereo not given),-14.2%
2,O=S1(=O)CCC(c2nc(-c3cccc(Br)c3)no2)C1 (stereo not given),7.51%
3,COc1ccc(C(C)Nc2ncc(C(N)=O)cc2Cl)cc1F (stereo not given),5.37%
4,O=C(COCc1ccccc1Cl)N1CCN(c2ncccn2)CC1,6.43%
5,CC(C)Nc1ccnc(-c2ccnc3c2ccn3C)n1,-5.2%
6,COCCc1noc(-c2ccc(-c3cc[nH]n3)nc2)n1,-2.79%
7,c1csc(-c2noc(COCC3CCCO3)n2)c1 (stereo not given),-1.62%
8,Cc1cccc(C2CCCN(C(=O)CN3CCOC3=O)C2)c1 (stereo not given),-2.82%
9,O=C1CCCCN1CC(=O)N1CCCC(c2ccccc2)C1 (stereo not given),-1.05%
10,Cc1ccc(CCNc2ncnc3sc4c(c23)CCNC4)o1,3.94%
11,Cc1cccc2nc(-c3nc4c([nH]3)CCCNC4=O)cn12,3.67%
12,COC(C)(C)CC(C)NCc1nncn1C1CCCCC1 (stereo not given),-2.87%
13,O=C(CN1C(=O)CCNC1=O)N1CCOC(c2ccc(F)cc2)C1 (stereo not given),5.11%
14,O=C1CC2(CCCC2)CN1CCOc1ccc(F)cc1,1.05%
15,Cc1cc(C(=O)N2CCCC3(C=Cc4ccccc4O3)CC2)cc(=O)[nH]1 (stereo not given),8.06%
16,CCNC(=O)[C@@H]1C[C@H](N)CN1c1cc(C(F)(F)F)nc(N(C)C)n1,-14.1%
17,COCCN(Cc1sccc1C)C(=O)C1CCCN(C(N)=O)C1 (stereo not given),-4.7%
18,O=c1c2cccc(F)c2ncn1CCN1CCOCC1,2.53%
19,O=C(NC1CC1)C1CNCCN1C(=O)CCc1ccc2c(c1)OCO2 (stereo not given),-0.766%
20,CC(C)n1cnnc1CN(C)Cc1cnc(-c2cccs2)nc1,8.55%
21,COc1ccccc1C1CCN(C(=O)CN2C(=O)OC(C)(C)C2=O)CC1,8.12%
22,O=C(NCCCc1ccco1)c1ccc(N2CCOCC2)cc1,-5.54%
23,O=C(CCC(=O)N1CCC(Cc2ccc(CO)cc2)C1)c1ccccc1 (stereo not given),0.727%
24,COc1c(-c2ccc(O)cc2)oc2cc(O)cc(O)c2c1=O [ISOKAEMPFERIDE],7.8%
25,CCCNC(=O)C(C)Nc1ccc(OCC)cc1 (stereo not given) [PROPETAMIDE],8.84%
